How the values were obtained:
Details in all cases: stereoisomer not certain
OR10H3 (Homo sapiens) = biological target: T1, OR10H3 (Homo sapiens) (UniProt O60404)
T1 sequence (whole entry): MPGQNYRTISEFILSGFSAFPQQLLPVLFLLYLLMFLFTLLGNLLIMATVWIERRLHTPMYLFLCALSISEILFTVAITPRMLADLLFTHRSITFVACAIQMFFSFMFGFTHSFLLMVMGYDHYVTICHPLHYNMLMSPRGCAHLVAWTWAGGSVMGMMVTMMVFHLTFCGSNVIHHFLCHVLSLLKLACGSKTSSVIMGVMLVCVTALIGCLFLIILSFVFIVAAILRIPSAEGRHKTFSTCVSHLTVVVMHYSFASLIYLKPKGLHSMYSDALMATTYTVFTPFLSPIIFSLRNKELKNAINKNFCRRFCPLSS
Outline: (§1)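 Each receptor–molecule pair is labelled responsive or non-responsive (inactive) according to whether the original authors judged the measured signal statistically different from baseline. The data were taken from the main text and supplementary material of published papers and checked for typos and inconsistencies. Assay methods differed by source, with transient luciferase assays in mammalian cell lines being common.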

OR10H4 (Homo sapiens) = biological target: T2, OR10H4 (Homo sapiens) (UniProt Q8NGA5)
T2 sequence (whole entry): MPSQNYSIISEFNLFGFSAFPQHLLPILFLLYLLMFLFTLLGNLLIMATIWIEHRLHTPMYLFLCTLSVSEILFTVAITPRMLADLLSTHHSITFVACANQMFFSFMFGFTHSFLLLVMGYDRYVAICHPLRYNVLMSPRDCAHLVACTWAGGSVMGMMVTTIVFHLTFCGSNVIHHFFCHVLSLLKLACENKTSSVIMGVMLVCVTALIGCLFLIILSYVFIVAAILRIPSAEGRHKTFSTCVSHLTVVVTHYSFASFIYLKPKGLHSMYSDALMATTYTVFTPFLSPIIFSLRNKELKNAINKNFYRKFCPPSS
Outline: as §1

OR10H5 (Homo sapiens) = biological target: T3, OR10H5 (Homo sapiens) (UniProt Q8NGA6)
T3 sequence (whole entry): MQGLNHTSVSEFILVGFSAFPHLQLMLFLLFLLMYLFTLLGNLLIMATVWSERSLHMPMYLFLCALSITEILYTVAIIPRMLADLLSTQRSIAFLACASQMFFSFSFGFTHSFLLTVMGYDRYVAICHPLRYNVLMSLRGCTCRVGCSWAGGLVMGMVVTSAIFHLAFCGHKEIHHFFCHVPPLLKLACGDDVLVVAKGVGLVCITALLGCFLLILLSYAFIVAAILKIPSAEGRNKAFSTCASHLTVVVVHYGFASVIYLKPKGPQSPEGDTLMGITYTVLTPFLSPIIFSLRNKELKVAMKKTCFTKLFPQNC
Outline: as §1

OR10J1 (Homo sapiens) = biological target: T4, OR10J1 (Homo sapiens) (UniProt P30954)
T4 sequence (whole entry): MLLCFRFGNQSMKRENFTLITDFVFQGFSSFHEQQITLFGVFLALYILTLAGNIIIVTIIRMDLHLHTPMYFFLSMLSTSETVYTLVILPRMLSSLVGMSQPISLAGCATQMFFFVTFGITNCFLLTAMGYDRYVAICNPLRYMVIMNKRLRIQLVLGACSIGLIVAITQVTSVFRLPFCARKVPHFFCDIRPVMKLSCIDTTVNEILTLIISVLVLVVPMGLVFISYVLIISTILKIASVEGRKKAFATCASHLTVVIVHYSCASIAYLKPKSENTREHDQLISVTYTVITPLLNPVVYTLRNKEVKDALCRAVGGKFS
Outline: as §1

OR10J3 (Homo sapiens) = biological target: T5, OR10J3 (Homo sapiens) (UniProt Q5JRS4)
T5 sequence (whole entry): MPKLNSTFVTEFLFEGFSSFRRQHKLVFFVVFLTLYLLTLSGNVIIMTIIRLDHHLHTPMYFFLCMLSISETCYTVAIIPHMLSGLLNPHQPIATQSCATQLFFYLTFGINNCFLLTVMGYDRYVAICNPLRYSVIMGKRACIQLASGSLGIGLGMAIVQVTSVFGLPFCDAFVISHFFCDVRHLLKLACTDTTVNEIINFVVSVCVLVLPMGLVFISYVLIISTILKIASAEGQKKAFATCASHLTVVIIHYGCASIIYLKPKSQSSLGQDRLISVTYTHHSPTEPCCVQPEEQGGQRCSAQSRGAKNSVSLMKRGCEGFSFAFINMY
Outline: as §1

OR10J5 (Homo sapiens) = biological target: T6, OR10J5 (Homo sapiens) (UniProt Q8NHC4)
T6 sequence (whole entry): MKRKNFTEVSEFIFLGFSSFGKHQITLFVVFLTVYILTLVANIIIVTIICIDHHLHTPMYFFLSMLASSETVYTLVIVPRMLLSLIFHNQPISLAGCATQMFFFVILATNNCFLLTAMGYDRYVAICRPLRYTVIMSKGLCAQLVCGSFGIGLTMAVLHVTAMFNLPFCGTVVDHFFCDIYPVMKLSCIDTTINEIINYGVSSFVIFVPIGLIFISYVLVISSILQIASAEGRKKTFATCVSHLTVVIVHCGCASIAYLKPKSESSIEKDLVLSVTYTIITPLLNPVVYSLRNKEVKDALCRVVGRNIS
Outline: as §1

OR10K1 (Homo sapiens) = biological target: T7, OR10K1 (Homo sapiens) (UniProt Q8NGX5)
T7 sequence (whole entry): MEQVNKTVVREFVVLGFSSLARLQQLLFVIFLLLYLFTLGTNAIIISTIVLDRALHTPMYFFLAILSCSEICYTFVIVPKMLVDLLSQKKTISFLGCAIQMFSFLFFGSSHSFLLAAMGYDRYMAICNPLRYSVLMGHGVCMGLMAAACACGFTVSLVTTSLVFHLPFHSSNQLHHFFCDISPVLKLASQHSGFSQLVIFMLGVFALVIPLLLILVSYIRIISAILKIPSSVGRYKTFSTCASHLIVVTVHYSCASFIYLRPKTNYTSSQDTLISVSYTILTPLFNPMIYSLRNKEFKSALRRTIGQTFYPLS
Outline: as §1

OR10K2 (Homo sapiens) = biological target: T8, OR10K2 (Homo sapiens) (UniProt Q6IF99)
T8 sequence (whole entry): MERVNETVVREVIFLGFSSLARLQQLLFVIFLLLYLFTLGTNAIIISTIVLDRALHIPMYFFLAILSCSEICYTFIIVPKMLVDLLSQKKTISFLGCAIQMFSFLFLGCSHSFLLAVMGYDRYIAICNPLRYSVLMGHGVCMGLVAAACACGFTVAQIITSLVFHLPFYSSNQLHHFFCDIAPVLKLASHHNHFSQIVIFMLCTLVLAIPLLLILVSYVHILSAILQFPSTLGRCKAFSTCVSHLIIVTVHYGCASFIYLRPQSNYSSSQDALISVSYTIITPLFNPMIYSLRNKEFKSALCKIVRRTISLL
Outline: as §1

OR10P1 (Homo sapiens) = biological target: T9, OR10P1 (Homo sapiens) (UniProt Q8NGE3)
T9 sequence (whole entry): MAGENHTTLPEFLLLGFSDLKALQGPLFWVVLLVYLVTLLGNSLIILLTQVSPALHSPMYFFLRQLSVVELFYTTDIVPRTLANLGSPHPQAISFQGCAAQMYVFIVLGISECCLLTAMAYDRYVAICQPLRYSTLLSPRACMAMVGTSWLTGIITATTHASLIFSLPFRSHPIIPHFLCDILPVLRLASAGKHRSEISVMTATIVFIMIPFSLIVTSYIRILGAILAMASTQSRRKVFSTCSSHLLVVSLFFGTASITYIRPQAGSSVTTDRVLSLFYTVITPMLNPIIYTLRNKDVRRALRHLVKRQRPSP
Outline: as §1

OR10Q1 (Homo sapiens) = biological target: T10, OR10Q1 (Homo sapiens) (UniProt Q8NGQ4)
T10 sequence (whole entry): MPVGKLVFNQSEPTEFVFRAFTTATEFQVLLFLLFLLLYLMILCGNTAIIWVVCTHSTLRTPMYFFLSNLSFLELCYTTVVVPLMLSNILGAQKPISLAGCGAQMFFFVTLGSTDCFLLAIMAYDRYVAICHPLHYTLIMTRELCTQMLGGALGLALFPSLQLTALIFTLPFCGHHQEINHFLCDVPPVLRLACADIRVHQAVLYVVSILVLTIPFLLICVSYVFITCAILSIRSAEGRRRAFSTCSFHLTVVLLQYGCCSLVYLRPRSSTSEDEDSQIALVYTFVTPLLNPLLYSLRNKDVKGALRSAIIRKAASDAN
Outline: as §1

Measured: odorant receptor agonist call

CCCCC(S)C(C)CO (stereo not given)
active: OR10J5 (Homo sapiens)
inactive: all other assays above
